Each structure is given as a SMILES string. pEC50, pIC50: −log10 of the molar value.

The nature of series [1]: Inhibition of HCV NS3 helicase. Further details: species or system Hepacivirus hominis. The gist of the method:
(§1)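 Fluorescence unwinding assay with purified NS3 helicase domains. Genotype 1a was expressed in baculovirus-infected insect cells; genotypes 1b and 3a were cloned from patient blood by RT-PCR, purity 95% by SDS–PAGE. Reactions used 10 nM dsDNA substrate, 20 nM enzyme and 125 nM capture strand. Inhibitor (1–300 μM) was preincubated with enzyme and substrate 15 min at room temperature without ATP. Reactions were started with 1.5 mM ATP and run 60 min at 30 °C, read every 2 min. Activity = initial velocity; inhibition relative to no-inhibitor control. Mean of at least three experiments ± SD.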

Series [2] can be described thus: Cytotoxicity against human HuH7 cells. In kind it is cell-based, Huh-7. The gist of the method:
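Replicon-bearing Huh-7 cells were grown with compound at 1 μM to 1 mM at a constant final 1% solvent. CC50 = concentration inhibiting cell growth by 50%. Mean of at least three independent experiments ± SD.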

For series [3], the system named is Hepatitis C virus. Description: Antiviral activity against HCV Con 1 by subgenomic replicon assay. In kind it is functional, organism-based, Hepacivirus hominis. Conditions: Con1. An outline of the steps: (§2)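 Huh-7 cells carrying a stably replicating subgenomic HCV replicon were grown with compound at 1 μM to 1 mM, final solvent 1%; solvent-only cells served as control. Remaining replication read as luminescence. EC50 = concentration reducing luminescence by 50%; SI = CC50/EC50. Mean of at least three independent experiments ± SD.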
On the technique in general: In antiviral work, replicon cells carry a viral genome segment that copies itself.

A short description of series [4]: Selectivity index, ratio of CC50 for human HuH7 cells to EC50 for. Further details: species or system Huh-7. The gist of the method:
as §2

The test system of series [5] is Hepatitis C virus. Description: Inhibition of HCV genotype 1B NS3 helicase. Set-up: species or system Hepatitis C virus subtype 1b. The gist of the method: as §1
The nature of series [6]: Inhibition of HCV genotype 1a NS3 helicase. Set-up: species or system Hepatitis C virus subtype 1a. The gist of the method:
as §1

Series [7] in a line: Inhibition of HCV genotype 3a NS3 helicase. Set-up: species or system Hepatitis C virus subtype 3a. The gist of the method: as §1

A word on the pIC50: it is −log10 of the IC50, conventionally taken in molar units. Read a low pIC50 as a large IC50. As usually defined, the CC50 is the concentration that lowers cell viability or growth by half. Read a high CC50 as lower toxicity to the cells. The term pEC50 denotes the EC50 on a negative log10 scale, so that one unit is a factor of ten. Read a high pEC50 as a low EC50. With `O=c1c(CN2CCC(N3CCCC3)CC2)cc(CN2CCC(N3CCCC3)CC2)cc(CN2CCC(N3CCCC3)CC2)c1O`, the pIC50 in series [1] was 5.15. For the same molecule, the CC50 in series [2] is over 200 µM. Besides, the pEC50 with Hepatitis C virus [3] is under 3.70.
The molecule `O=c1c(Cl)cccc(Cl)c1O` had a pIC50 in series [1] of under 3.82. In addition, in series [2], the CC50 stood at 254 µM. This molecule showed a pEC50 with Hepatitis C virus [3] of 3.48. Also, in series [4], the “Ratio CC50/EC50” value is 0.8.
The matching figures for `O=c1c(Br)cccc(Br)c1O`: under 3.82, 92.7 µM, 4.05 and 1.
The matching figures for `O=c1ccccc(Br)c1O`: under 3.82, 85.2 µM, 3.92 and 0.7.
The matching figures for `O=c1c(Br)cc(CN2CCOCC2)cc(Br)c1O`: 4.75, 227 µM, 3.75 and 1.3.
Molecule `O=c1c(CN2CCCCC2)cc(CN2CCCCC2)cc(CN2CCCCC2)c1O` showed a pIC50 in series [1] of 4.58. The molecule also registered a CC50 in series [2] of over 500 µM. The same molecule gave a pEC50 in the series on Hepatitis C virus [3] of 3.86. Besides, in series [4], the “Ratio CC50/EC50” value is reported as over 3.6.
`CN1CCN(Cc2cc(CN3CCN(C)CC3)c(O)c(=O)c(CN3CCN(C)CC3)c2)CC1`: the pIC50 with Hepatitis C virus [5] is 5.46; in series [1] it was 5.47; in series [6], 5.47; in series [7], 5.35. The CC50 in series [2] was over 1000 µM. For the same molecule, the pEC50 in the series with Hepatitis C virus [3] is 4.33. Moreover, in series [4], the “Ratio CC50/EC50” value is over 21.3.
In series [1], `O=c1c(CN2CCCC2)cc(CN2CCCC2)cc(CN2CCCC2)c1O` had a pIC50 of 3.74. The CC50 in series [2] is over 500 µM. In addition, the negative logarithm of the EC50 (pEC50) in the series on Hepatitis C virus [3] is under 3.30.
In series [1], `CC1CCN(Cc2cc(CN3CCC(C)CC3)c(O)c(=O)c(CN3CCC(C)CC3)c2)CC1` showed a pIC50 of 4.98. This molecule also displayed a half-maximal cytotoxic concentration (CC50) in series [2] of 556 µM. Further, in the series with Hepatitis C virus [3], the pEC50 is 4.49. The “Ratio CC50/EC50” value in series [4] came out at 17.4.
For `CC1CCCN(Cc2cc(CN3CCCC(C)C3)c(O)c(=O)c(CN3CCCC(C)C3)c2)C1` (centres undefined), in series [1], the pIC50 is 4.75. The molecule also showed a CC50 in series [2] of 348 µM. This molecule had a negative-log EC50 (pEC50) in the series on Hepatitis C virus [3] of 4.45. Further, in series [4], the “Ratio CC50/EC50” value worked out at 9.8.
In series [1], `O=c1c(CN2CCC(O)CC2)cc(CN2CCC(O)CC2)cc(CN2CCC(O)CC2)c1O` gave a pIC50 of 4.64. Besides, the CC50 in series [2] was over 250 µM. In the series with Hepatitis C virus [3], the pEC50 is under 3.60.
In turn, `[N-]=[N+]=N[C@]1(CO)O[C@@H](n2ccc(N)nc2=O)[C@H](O)[C@@H]1O` [4'-AZIDOCYTIDINE] had a CC50 in series [2] of over 100 µM. Moreover, the pEC50 in the series with Hepatitis C virus [3] is 4.98.
As for `NC(=O)c1ncn([C@@H]2O[C@H](CO)[C@@H](O)[C@H]2O)n1` [RIBAVIRIN], the CC50 in series [2] stood at 178 µM. Besides, in the series on Hepatitis C virus [3], the pEC50 is 3.92. Also, in series [4], the “Ratio CC50/EC50” value stood at 1.5.

The values above are taken from ChEMBL document CHEMBL1250429, “Studies on the anti-hepatitis C virus activity of newly synthesized tropolone derivatives: identification of NS3 helicase inhibitors that specifically inhibit subgenomic HCV replication” (Bioorg Med Chem, 2010).
